Calls of active or inactive are those of the source. The rule behind the calls is not given here.
Assays:
[1] = system: MDA-MB-231; assay: Induction of apoptosis in human MDA-MB-231 cells assessed as necrotic cells at IC50 concentration incubated for 72 hrs by Annexin V/propidium iodide staining based flow cytometry analysis (reference value: 1.11 %); format: functional
[2] = system: MDA-MB-231; assay: Induction of autophagy in human MDA-MB-231 cells at IC50 concentration incubated for 72 hrs by acridine orange staining based flow cytometry analysis; format: functional, cell-based
[3] = system: MDA-MB-231; assay: Induction of apoptosis in human MDA-MB-231 cells assessed as chromatin condensation incubated for 72 hrs by propidium iodide staining based fluorescence microscopy analysis; format: functional, cell-based
[4] = system: MCF7; assay: Antiproliferative activity against human MCF7 cells assessed as reduction in cell viability by measuring number of adherent cells incubated for 72 hrs by crystal violet staining based assay; format: functional; conditions: MCF7, 72 h
Procedure, shortened: (§1)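 Adherent tumour lines grown in HEPES-buffered RPMI-1640 with 10% heat-inactivated FCS, 2 mM L-glutamine, 0.01% sodium pyruvate, penicillin/streptomycin, 37 °C, 5% CO2. Seeding per well: MCF-7 7 × 10³, MDA-MB-231 4 × 10³, MDA-MB-361 6 × 10³, U251 2 × 10³. Cells seeded overnight, then exposed to a dose range for 72 h from 20 mM DMSO stocks diluted in medium. Washed, fixed, read by MTT or CV. IC50 given as mean ± SD of at least three independent experiments.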

[5] = system: MCF7; assay: Antiproliferative activity against human MCF7 cells assessed as reduction in cell viability by measuring total mitochondrial respiration incubated for 72 hrs by MTT assay; format: functional, cell-based; conditions: MCF7, 72 h; procedure, shortened: as §1
[6] = Cytotoxicity against mouse Peritoneal exudate cell assessed as reduction in cell viability by measuring total mitochondrial respiration incubated for 72 hrs by MTT assay; format: toxicity, cell-based; conditions: peritoneal exudate cells
Procedure, shortened: (§2)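 Mouse peritoneal exudate cells were exposed to a dose range for 72 h, and viability was read by MTT (mitochondrial respiration) or CV (adherent cells). Compounds came from 20 mM DMSO stocks diluted in medium. IC50 given as mean ± SD.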

[7] = system: MDA-MB-231; assay: Antiproliferative activity against human MDA-MB-231 cells assessed as reduction in cell viability by measuring number of adherent cells incubated for 72 hrs by crystal violet staining based assay; format: functional; conditions: MDA-MB-231, 72 h; procedure, shortened: as §1
[8] = system: MDA-MB-231; assay: Induction of apoptosis in human MDA-MB-231 cells assessed as late apoptotic cells at IC50 concentration incubated for 72 hrs by Annexin V/propidium iodide staining based flow cytometry analysis (reference value: 3.19 %); format: functional
[9] = system: MDA-MB-361; assay: Antiproliferative activity against human MDA-MB-361 cells assessed as reduction in cell viability by measuring total mitochondrial respiration incubated for 72 hrs by MTT assay; format: functional, cell-based; conditions: MDA-MB-361, 72 h; procedure, shortened: as §1
[10] = system: MDA-MB-231; assay: Induction of RNS production in human MDA-MB-231 cells assessed as oxidative burst incubated for 72 hrs by DHR staining based flow cytometry analysis; format: functional, cell-based
Procedure, shortened: (§3)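 MDA-MB-231 cells were treated for 72 h, then pre-stained with 1 µM dihydrorhodamine 123 for 20 min at 37 °C. After PBS washing and trypsinisation, ROS/RNS were read by flow cytometry.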

[11] = system: MDA-MB-231; assay: Induction of autophagy in human MDA-MB-231 cells assessed as increase in granularity of the cellular cytoplasm at IC50 concentration incubated for 72 hrs by flow cytometric analysis
[12] = system: MDA-MB-231; assay: Induction of apoptosis in human MDA-MB-231 cells assessed as viable cells at IC50 concentration incubated for 72 hrs by Annexin V/propidium iodide staining based flow cytometry analysis (reference value: 95.0 %); format: functional
[13] = system: MDA-MB-231; assay: Induction of apoptosis in human MDA-MB-231 cells assessed as abnormal cell size incubated for 72 hrs by propidium iodide staining based fluorescence microscopy analysis; format: functional
[14] = system: MDA-MB-361; assay: Antiproliferative activity against human MDA-MB-361 cells assessed as reduction in cell viability by measuring number of adherent cells incubated for 72 hrs by crystal violet staining based assay; format: functional; conditions: MDA-MB-361, 72 h; procedure, shortened: as §1
[15] = system: U-251; assay: Antiproliferative activity against human U-251 cells assessed as reduction in cell viability by measuring total mitochondrial respiration incubated for 72 hrs by MTT assay; format: functional, cell-based; conditions: U-251, 72 h; procedure, shortened: as §1
[16] = Cytotoxicity against mouse Peritoneal exudate cell assessed as reduction in cell viability by measuring number of adherent cells incubated for 72 hrs by crystal violet staining based assay; format: toxicity; procedure, shortened: as §2
[17] = system: MDA-MB-231; assay: Induction of apoptosis in human MDA-MB-231 cells assessed as abnormal cell shape incubated for 72 hrs by propidium iodide staining based fluorescence microscopy analysis; format: functional
[18] = system: MDA-MB-231; assay: Induction of apoptosis in human MDA-MB-231 cells assessed as increase in cell nuclei incubated for 72 hrs by propidium iodide staining based fluorescence microscopy analysis; format: functional
[19] = system: MDA-MB-231; assay: Antiproliferative activity against human MDA-MB-231 cells assessed as reduction in cell viability by measuring total mitochondrial respiration incubated for 72 hrs by MTT assay; format: functional, cell-based; conditions: MDA-MB-231, 72 h; procedure, shortened: as §1
[20] = system: MDA-MB-231; assay: Induction of apoptosis in human MDA-MB-231 cells assessed as caspase activation incubated for 72 hrs by Apostat staining based flow cytometry analysis; format: functional, cell-based
[21] = system: U-251; assay: Antiproliferative activity against human U-251 cells assessed as reduction in cell viability by measuring number of adherent cells incubated for 72 hrs by crystal violet staining based assay; format: functional; conditions: U-251, 72 h; procedure, shortened: as §1
[22] = system: MDA-MB-231; assay: Induction of ROS production in human MDA-MB-231 cells assessed as oxidative burst incubated for 72 hrs by DHR staining based flow cytometry analysis; format: functional, cell-based; procedure, shortened: as §3
[23] = system: MDA-MB-231; assay: Antiproliferative activity against human MDA-MB-231 cells assessed as reduction in cell viability at IC50 concentration incubated for 72 hrs in presence of chloroquine by crystal violet staining based assay; format: functional
[24] = system: MDA-MB-231; assay: Induction of apoptosis in human MDA-MB-231 cells assessed as early apoptotic cells at IC50 concentration incubated for 72 hrs by Annexin V/propidium iodide staining based flow cytometry analysis (reference value: 0.72 %); format: functional
[25] = system: MDA-MB-231; assay: Antiproliferative activity against human MDA-MB-231 cells assessed as reduction in cell viability at IC50 concentration incubated for 72 hrs in presence of 3-MA by crystal violet staining based assay; format: functional
[26] = (§4) Selectivity index, ratio of IC50 for cytotoxicity against mouse Peritoneal exudate cell assessed as reduction in cell viability by measuring number of adherent cells to IC50 for antiproliferative activity against human MDA-MB-231 cells assessed as reduction in cell viability by measuring number of adherent cells; format: toxicity, cell-based; conditions: mouse peritoneal exudate cells versus human MDA-MB-231 cells, read-out: Ratio IC50
Procedure, shortened: (§5)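 Selectivity index is the IC50 in normal mouse peritoneal exudate cells divided by the IC50 in MDA-MB-231. Both IC50s come from 72 h dose-range treatment, read by the same assay: CV (adherent cells) or MTT (mitochondrial respiration).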

[27] = as §4, with “total mitochondrial respiration” for “number of adherent cells”; format: toxicity, cell-based; conditions: mouse peritoneal exudate cells versus human MDA-MB-231 cells, read-out: Ratio IC50; procedure, shortened: as §5

SMILES	Activity [1]	Activity [2]	Activity [3]	IC50 [4]	IC50 [5]	IC50 at 72 h [6]	IC50 [7]	Activity [8]	IC50 [9]	Activity [10]	Activity [11]	Activity [12]	Activity [13]	IC50 [14]	IC50 [15]	IC50 at 72 h [16]	Activity [17]	Activity [18]	IC50 [19]	Activity [20]	further results
O=C(c1ccc(OCCN2CCCCC2)cc1)c1c(-c2ccc(O)cc2)sc2cc(O)ccc12 [RALOXIFENE]	0.93%	Active	Active	21.4 µM	16.8 µM	18.3 µM	22 µM	11.5%	22.2 µM	Active	Active	67%	Active	38.9 µM	19.2 µM	20.4 µM	Active	Active	19.1 µM	Active	IC50 [21]: 23.4 µM; Activity [22]: Active; Activity [23]: Active; Activity [24]: 20.6%; Activity [25]: Active
COc1ccc(-c2sc3cc(OC)ccc3c2C(=O)c2ccc(OCc3ccnc(-c4ccccn4)c3)cc2)cc1	1.01%	Active	Active	2.4 µM	2.15 µM	15.4 µM	1.5 µM	23.3%	6.3 µM	Active	Active	46.4%	Active	> 100 µM	2.2 µM	18.9 µM	Active	Active	1.6 µM	Active	selectivity ratio [26]: 12.6; selectivity ratio [27]: 9.5; IC50 [21]: 2.6 µM; Activity [22]: Active; Activity [23]: Active; Activity [24]: 29.3%; Activity [25]: Active

From ChEMBL document CHEMBL5532753, “Bipyraloxifene - a modified raloxifene vector against triple-negative breast cancer” (RSC Med Chem, 2024)
